SMILES strings stand for the structures.

Consider 14 molecules from ChEMBL document CHEMBL1157023, “Synthesis and antimicrobial activities of some new thiazole and pyrazole derivatives based on 4,5,6,7-tetrahydrobenzothiophene moiety” (2010).

Holding throughout (format): functional
For one test, the system named is Klebsiella pneumoniae. Kind of test: Antimicrobial activity against Klebsiella pneumoniae at 2 mg/ml after 24 hrs by agar diffusion assay. Conditions: read-out: DIZ. The method in brief: (§1)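 Bacterial strain grown on nutrient agar with test compound in DMSO, DMSO-only control plate for each organism, ampicillin 2 mg/ml as reference. Plates incubated 24 h in three replicate plates per compound. Activity read as inhibition zone diameter.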
Background: In agar diffusion tests the substance spreads into inoculated agar from a disc or well.

For another test, the system named is Botrytis fabae. Kind of test: Antifungal activity against Botrytis fabae at 2 mg/ml after 7 days by agar diffusion assay. Conditions: 168 h, read-out: DIZ. The method in brief:
(§2)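 Fungus grown on potato dextrose agar with test compound in DMSO, DMSO-only control plate for each organism. Plates incubated seven days in three replicate plates per compound. Activity read as inhibition zone diameter.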

In the next test the test system is Fusarium oxysporum. Kind of test: Antifungal activity against Fusarium oxysporum at 2 mg/ml after 7 days by agar diffusion assay. The note with it: 168 h, read-out: DIZ. The method in brief: as §2
The test system of a further test is Bacillus thuringiensis. Kind of test: Antibacterial activity against Bacillus thuringiensis at 2 mg/ml after 24 hrs by agar diffusion assay. Conditions: read-out: DIZ. An outline of the steps:
as §1

For `CC(=O)c1nnc2c(C(=O)Nc3sc4c(c3C(N)=O)CCCC4)c(Nc3ccccc3)nn2c1C`, the values for the zone of inhibition at 2000 µg/mL with Klebsiella pneumoniae and in the test with Botrytis fabae were 12 mm and 18 mm, respectively.
`Cc1cc(C)n2nc(Nc3ccccc3)c(C(=O)Nc3sc4c(c3C(N)=O)CCCC4)c2n1`: the zone of inhibition at 2000 µg/mL is 17 mm in the test on Klebsiella pneumoniae, 13 mm in the test on Fusarium oxysporum, 15 mm with Botrytis fabae and 15 mm with Bacillus thuringiensis.
Consider `NC(=O)c1c(NC(=O)c2c(Nc3ccccc3)nn3c4c(cnc23)CCc2ccccc2-4)sc2c1CCCC2`, for which the zone of inhibition at 2000 µg/mL in the test with Klebsiella pneumoniae was 17 mm; in the test with Fusarium oxysporum, 17 mm; with Bacillus thuringiensis, 15 mm.
Consider `Cc1ccc(N/N=C2/C(=O)S/C(=C(\C#N)C(=O)Nc3sc4c(c3C(N)=O)CCCC4)N2c2ccccc2)cc1`, for which the zone of inhibition at 2000 µg/mL in the test with Klebsiella pneumoniae was determined as 19 mm; in the test on Fusarium oxysporum, 16 mm; in the test with Botrytis fabae, 18 mm; in the test on Bacillus thuringiensis it was 22 mm.
As for `Cc1nn(-c2ccccc2)c2c1cnc1c(C(=O)Nc3sc4c(c3C(N)=O)CCCC4)c(Nc3ccccc3)nn12`, the zone of inhibition at 2000 µg/mL was determined as 18 mm with Klebsiella pneumoniae, 14 mm in the test with Fusarium oxysporum, 16 mm in the test on Botrytis fabae and 16 mm in the test on Bacillus thuringiensis.
`NC(=O)c1c(NC(=O)c2cn[nH]c2N)sc2c1CCCC2`: the zone of inhibition at 2000 µg/mL came to 20 mm in the test on Klebsiella pneumoniae, 12 mm in the test on Fusarium oxysporum, 16 mm in the test with Botrytis fabae and 17 mm with Bacillus thuringiensis.
For `Cc1ccc(C)n1-c1[nH]nc(Nc2ccccc2)c1C(=O)Nc1sc2c(c1C(N)=O)CCCC2` the same measures were 22 mm, 14 mm, 18 mm and 18 mm.
On the same counts, the results for `NC(=O)c1c(NC(=O)c2c(Nc3ccccc3)nn3c(-c4ccccc4)ccnc23)sc2c1CCCC2` are 19 mm, 19 mm, 15 mm and 15 mm.
Consider `COc1ccc(/C=c2\c(=O)s/c(=C(\C#N)C(=O)Nc3sc4c(c3C(N)=O)CCCC4)n2-c2ccccc2)cc1`, for which the zone of inhibition at 2000 µg/mL with Klebsiella pneumoniae came out at 23 mm; in the test on Fusarium oxysporum, 15 mm; with Botrytis fabae it was 13 mm; with Bacillus thuringiensis, 20 mm.
On the same counts, the results for `Cc1cc(C)c2c(n1)nn1c(N)c(C(=O)Nc3sc4c(c3C(N)=O)CCCC4)nnc21` are 18 mm, 13 mm, 13 mm and 16 mm.
Turning to `NC(=O)c1c(NC(=O)c2c(Nc3ccccc3)n[nH]c2N)sc2c1CCCC2`, the zone of inhibition at 2000 µg/mL stood at 22 mm in the test on Klebsiella pneumoniae, 14 mm in the test with Fusarium oxysporum and 24 mm in the test with Bacillus thuringiensis.
Regarding `N#Cc1nnc2c(C(=O)Nc3sc4c(c3C(N)=O)CCCC4)c(Nc3ccccc3)nn2c1N`, the zone of inhibition at 2000 µg/mL turned out to be 18 mm with Klebsiella pneumoniae, 16 mm in the test with Botrytis fabae and 16 mm with Bacillus thuringiensis.
Regarding `N#C/C(C(=O)Nc1sc2c(c1C(N)=O)CCCC2)=C1\SC(=O)CN1c1ccccc1`, the zone of inhibition at 2000 µg/mL in the test with Klebsiella pneumoniae was found to be 19 mm; in the test on Fusarium oxysporum, 16 mm; in the test with Botrytis fabae, 12 mm; in the test on Bacillus thuringiensis it was 21 mm.
On the same counts, the results for `CC1(C)S[C@@H]2[C@H](NC(=O)[C@H](N)c3ccccc3)C(=O)N2[C@H]1C(=O)O` [AMPICILLIN] are 20 mm, 17 mm, 15 mm and 17 mm.
